Source: ChEMBL document CHEMBL1137227, “Identification of a selective inverse agonist for the orphan nuclear receptor estrogen-related receptor alpha” (J Med Chem, 2004)
“And” between values parts separate entries of the source, which are not always exact repeats. Equal entries are not always repeated.

How the values were obtained:
[1] = target: T1, Steroid hormone receptor ERR1 (Homo sapiens, UniProt P11474); assay: (§1) Inhibition of estrogen-related receptor alpha Gal4 activity
T1 sequence (P11474 whole entry): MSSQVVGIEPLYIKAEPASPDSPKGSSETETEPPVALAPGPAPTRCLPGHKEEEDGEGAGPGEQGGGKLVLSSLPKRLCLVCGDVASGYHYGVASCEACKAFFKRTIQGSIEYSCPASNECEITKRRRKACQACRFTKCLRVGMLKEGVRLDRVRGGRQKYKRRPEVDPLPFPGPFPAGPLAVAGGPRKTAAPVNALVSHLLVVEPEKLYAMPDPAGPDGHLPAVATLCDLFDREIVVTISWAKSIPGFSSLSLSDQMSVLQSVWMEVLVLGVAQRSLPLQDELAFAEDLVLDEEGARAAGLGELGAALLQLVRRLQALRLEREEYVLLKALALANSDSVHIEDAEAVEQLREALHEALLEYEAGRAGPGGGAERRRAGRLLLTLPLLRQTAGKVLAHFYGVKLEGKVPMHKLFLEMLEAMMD

[2] = target: T2, Steroid hormone receptor ERR1 (Homo sapiens) (UniProt P11474); assay: Percent inhibition of estrogen-related receptor alpha Gal4 activity at 10 uM
T2 sequence (whole entry): T1 sequence (P11474 whole entry)
Outline: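 Gal4-ERRα cell-based cotransfection assay with compound tested at a single concentration of 10 μM. Activity expressed as percent inhibition of ERRα-driven Gal4 signal.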

[3] = target: T1, Steroid hormone receptor ERR1; assay: Inhibition of estrogen-related receptor alpha Gal4 activity; not active
Outline: (§2)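 Cell-based cotransfection assay in Gal4-ERRα format. IC50 fitted by nonlinear regression to 10-dose titration curves and averaged over at least two experiments. Standard error of the mean typically under 30% per experiment. NA means not active under assay conditions.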

[4] = target: T1, Steroid hormone receptor ERR1; assay: as §1; outline: as §2; remark: listed apart in the source
[5] = target: T1, Steroid hormone receptor ERR1; assay: Inhibition of estrogen-related receptor alpha in FP assay

Row | Compound | IC50 [1] | inhibition [2] | IC50 [3] | IC50 [4] [nM] | IC50 [5] [nM]
1 | COc1cc(/C=C(\C#N)C(=O)Nc2nncs2)ccc1OCCOc1c(C)cccc1C | 1400 nM | 103% | – | – | –
2 | COc1cc(/C=C(\C#N)C(=O)Nc2nnc(-c3ccc(N(C)C)cc3)s2)ccc1OCCOc1c(C)cccc1C | 2000 nM | 74% | – | – | –
3 | COc1cc(/C=C(\C#N)C(=O)Nc2nnc(SC)s2)ccc1OCc1ccc(C(F)(F)F)cc1C(F)(F)F | 440 nM | 105% | – | – | –
4 | CCC1=NN2C/C(=C/c3ccc(OCCOc4c(C)cccc4C)c(OC)c3)C(=O)N=C2S1 | – | – | – | 2300 | 1400
5 | CCc1nnc(NC(=O)/C(C#N)=C/c2ccc(OCCOc3c(C)cccc3C)c(OC)c2)o1 | 3300 nM | 88% | – | – | –
6 | COc1cc(/C=C(\C#N)C(=O)Nc2nnc(C(F)(F)F)s2)ccc1OCCOc1c(C)cccc1C | 1500 nM | 112% | – | – | –
7 | COc1cc(/C=C(\C#N)C(=O)Nc2nnc(C(F)(F)F)s2)ccc1OCc1ccc(C(F)(F)F)cc1C(F)(F)F | – | 109% | – | – | –
8 | COc1cc(/C=C(\C#N)C(=O)Nc2nnc(-c3ccccc3)s2)ccc1OCc1ccc(C(F)(F)F)cc1C(F)(F)F | 500 nM | 105% | – | – | –
9 | COc1cc(/C=C(\C#N)C(=O)Nc2nnc(SC)s2)ccc1OCCOc1c(C)cccc1C | 2600 nM | 92% | – | – | –
10 | COc1cc(/C=C(\C#N)C(=O)Nc2nnc(C(C)(C)C)s2)ccc1OCc1ccc(C(F)(F)F)cc1C(F)(F)F | > 10000 nM | 43% | – | – | –
11 | COc1cc(/C=C(\C#N)C(=O)Nc2nncs2)ccc1OCc1ccc(C(F)(F)F)cc1C(F)(F)F | 750 nM | 99% | – | – | –
12 | COc1cc(/C=C(\C#N)C(=O)Nc2nccs2)ccc1OCCOc1c(C)cccc1C | – | – | Not Active | – | –
13 | COc1cc(/C=C(\C#N)C(=O)Nc2nnc(C(C)(C)C)s2)ccc1OCCOc1c(C)cccc1C | 1700 nM | 104% | – | – | –

Second part, the compound after the results:

Row | IC50 [1] | inhibition [2] | IC50 [3] | IC50 [4] [nM] | IC50 [5] [nM] | Compound
14 | – | – | Not Active | – | – | CCc1nnc(NC(=O)/C(C#N)=C/c2ccc(OCc3cc(C(F)(F)F)ccc3C(F)(F)F)c(OC)c2)s1
15 | 400 nM and 610 nM and 540 nM | 106% and 104% and 99% | – | – | – | CCc1nnc(NC(=O)/C(C#N)=C/c2ccc(OCc3ccc(C(F)(F)F)cc3C(F)(F)F)c(OC)c2)s1
16 | 2000 nM | 96% | – | – | – | CCc1nnc(NC(=O)/C(C#N)=C/c2ccc(OCCOc3c(C)cccc3C)c(OC)c2)s1
17 | 2200 nM | 57% | – | – | – | CCc1nnc(NC(=O)/C(C#N)=C/c2ccc(OCc3ccccc3Br)c(OC)c2)s1
18 | 920 nM and 1500 nM | 109% and 90% | – | – | – | CCc1nnc(NC(=O)/C(C#N)=C/c2ccc(OCc3ccc(F)cc3C(F)(F)F)c(OC)c2)s1
19 | 1800 nM | 90% | – | – | – | CCc1nnc(NC(=O)/C(C#N)=C/c2ccc(OCc3cccc4ccccc34)c(OC)c2)s1
20 | 1800 nM | 101% | – | – | – | CCc1nnc(NC(=O)/C(C#N)=C/c2ccc(OCc3ccccc3OC(F)(F)F)c(OC)c2)s1
21 | 800 nM and 1700 nM | – | – | – | – | CCc1nnc(NC(=O)/C(C#N)=C/c2ccc(OCc3cc(F)ccc3C(F)(F)F)c(OC)c2)s1
22 | – | – | Not Active | – | – | CCc1nnc(NC(=O)/C(C#N)=C/c2ccc(OCc3c(F)cccc3C(F)(F)F)c(OC)c2)s1
